Each structure is given as a SMILES string. Active and inactive are the calls of the source. The rule behind the calls is not given here.

Results on 23 compounds are retold here after ChEMBL document CHEMBL1828601, “Small molecule peptidomimetic inhibitors of importin α/β mediated nuclear transport” (Bioorg Med Chem, 2010).

The subject of the first test is FGM. The experiment in a line: Inhibition of importin alpha/beta-mediated nuclear transportation of Alexa555-GST-M9 in human FGM cell nucleus at 500 uM after 30 mins by fluorescence microscopy. The test is classed as cell-based. An outline of the steps: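 Transportin-dependent import measured the same way in permeabilized FGM cells, with 0.5 μM Alexa555-GST-M9 cargo in place of BSA-NLS. Conditions: 3 mg/ml HeLa cytosol, ATP-regenerating system, 0.2 mM GTP, 1% DMSO, 30 min at 30°C. Positive control was 1 mg/ml WGA. Nuclear cargo fluorescence quantified per nucleus by automated imaging.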
For `NCCCCNC(=O)[C@@H]1CN(C(=O)[C@@H](N)CO)C[C@H]1C(=O)NCCc1ccc2ccccc2c1`, the inhibition entry was “inactive”.
As for `N[C@@H](CC(=O)O)C(=O)N1C[C@@H](C(=O)NCCc2c[nH]cn2)[C@H](C(=O)NCCc2c[nH]c3ccccc23)C1`, the inhibition entry is “inactive”.
In the case of `CC[C@H](C)[C@H](NC(=O)c1ccc(NC(=O)[C@H](C)N)c(OCc2c[nH]cn2)c1)C(=O)O`, the inhibition result was “inactive”.
`CSCC[C@H](N)C(=O)N1C[C@@H](C(=O)NCCCCN)[C@H](C(=O)NCCc2ccc3ccccc3c2)C1`: the inhibition entry is “inactive”.
On the same count and under the same terms, next, `CC[C@H](C)[C@H](NC(=O)c1ccc(NC(=O)[C@@H](N)Cc2ccc(O)cc2)c(OCc2c[nH]cn2)c1)C(=O)O`: “inactive”; `CC[C@@H](C)[C@H](NC(=O)c1ccc(NC(=O)[C@@H](N)CC(=O)O)c(OCc2c[nH]cn2)c1)C(=O)O`: “inactive”.
As for `N[C@@H](Cc1ccc(O)cc1)C(=O)N1C[C@@H](C(=O)NCCc2c[nH]cn2)[C@H](C(=O)NCCc2c[nH]c3ccccc23)C1`, the inhibition result was “Active”.
In the case of `NCCCCNC(=O)[C@@H]1CN(C(=O)[C@@H](N)Cc2ccccc2)C[C@H]1C(=O)NCCc1ccc2ccccc2c1`, the inhibition entry is “inactive”.
`CC(C)C[C@H](N)C(=O)Nc1ccc(C(=O)N[C@@H](CCc2ccccc2)C(=O)O)cc1OCc1ccc(Cl)cc1`: the inhibition result is “Active”.
As for `N[C@@H](CO)C(=O)N1C[C@@H](C(=O)NCCc2c[nH]cn2)[C@H](C(=O)NCCc2c[nH]c3ccccc23)C1`, the inhibition entry is “inactive”.
Consider `CC[C@@H](C)[C@H](NC(=O)c1ccc(NC(=O)[C@@H](N)CCCCN)c(OCc2c[nH]cn2)c1)C(=O)O`, for which the inhibition entry is “inactive”.
For the compound `CC[C@H](C)[C@H](NC(=O)c1ccc(NC(=O)[C@@H](N)Cc2ccc(OC)cc2)c(OCc2c[nH]cn2)c1)C(=O)O`, the inhibition result is “inactive”.
On to `NCCCCNC(=O)[C@@H]1CN(C(=O)[C@@H](N)CCCCN)C[C@H]1C(=O)NCCc1ccc2ccccc2c1`, for which the inhibition result was “inactive”.
The same measure, in the same setting: next, `NC(=O)C[C@H](N)C(=O)N1C[C@@H](C(=O)NCCc2c[nH]cn2)[C@H](C(=O)NCCc2c[nH]c3ccccc23)C1`: “inactive”; `N[C@@H](CCc1ccc(O)cc1)C(=O)N1C[C@@H](C(=O)NCCc2c[nH]cn2)[C@H](C(=O)NCCc2c[nH]c3ccccc23)C1`: “inactive”.
For `CC[C@@H](C)[C@H](NC(=O)c1ccc(NC(=O)[C@@H](N)[C@@H](C)O)c(OCc2c[nH]cn2)c1)C(=O)O`, the inhibition entry is “inactive”.
`CC[C@H](N)C(=O)Nc1ccc(C(=O)N[C@@H](CCc2ccccc2)C(=O)O)cc1OCc1ccc(Cl)cc1`: the inhibition entry was “Active”.
Consider `CC(C)[C@H](N)C(=O)Nc1ccc(C(=O)N[C@@H](CCc2ccccc2)C(=O)O)cc1OCc1ccc(Cl)cc1`, for which the inhibition result was “inactive”.
The same measure, in the same setting: in the case of `CC[C@H](C)[C@H](N)C(=O)N1C[C@@H](C(=O)NCCc2c[nH]cn2)[C@H](C(=O)NCCc2c[nH]c3ccccc23)C1` it was “Active”; in that of `NCCCCNC(=O)[C@@H]1CN(C(=O)[C@@H](N)CC(N)=O)C[C@H]1C(=O)NCCc1ccc2ccccc2c1`, “inactive”.
Take `CC[C@H](C)[C@H](NC(=O)c1ccc(NC(=O)[C@@H](N)CCc2ccccc2)c(OCc2c[nH]cn2)c1)C(=O)O`: the inhibition result was “Active”.
Still for that read-out and setting: in the case of `N[C@@H](Cc1ccccc1)C(=O)Nc1ccc(C(=O)N[C@@H](CCc2ccccc2)C(=O)O)cc1OCc1ccc(Cl)cc1` it was “Active”; in that of `N[C@@H](Cc1c[nH]c2ccccc12)C(=O)Nc1ccc(C(=O)N[C@@H](CCc2ccccc2)C(=O)O)cc1OCc1ccc(Cl)cc1`, “Active”.

Another test deals with FGM. The experiment in a line: Inhibition of importin alpha/beta-mediated nuclear transportation of Alexa555-BSA-NLS in human FGM cell nucleus at 500 uM after 30 mins by fluorescence microscopy. The test is classed as cell-based.
Turning to `NCCCCNC(=O)[C@@H]1CN(C(=O)[C@@H](N)CO)C[C@H]1C(=O)NCCc1ccc2ccccc2c1`, the inhibition entry was “inactive”.
Regarding `N[C@@H](CC(=O)O)C(=O)N1C[C@@H](C(=O)NCCc2c[nH]cn2)[C@H](C(=O)NCCc2c[nH]c3ccccc23)C1`, the inhibition entry was “inactive”.
Consider `CC[C@H](C)[C@H](NC(=O)c1ccc(NC(=O)[C@H](C)N)c(OCc2c[nH]cn2)c1)C(=O)O`, for which the inhibition entry was “inactive”.
On the same count and under the same terms, in the case of `CSCC[C@H](N)C(=O)N1C[C@@H](C(=O)NCCCCN)[C@H](C(=O)NCCc2ccc3ccccc3c2)C1` it was “inactive”; in that of `CC[C@H](C)[C@H](NC(=O)c1ccc(NC(=O)[C@@H](N)Cc2ccc(O)cc2)c(OCc2c[nH]cn2)c1)C(=O)O`, “inactive”; in that of `CC[C@@H](C)[C@H](NC(=O)c1ccc(NC(=O)[C@@H](N)CC(=O)O)c(OCc2c[nH]cn2)c1)C(=O)O`, “inactive”.
For `N[C@@H](Cc1ccc(O)cc1)C(=O)N1C[C@@H](C(=O)NCCc2c[nH]cn2)[C@H](C(=O)NCCc2c[nH]c3ccccc23)C1`, the inhibition entry is “Active”.
`NCCCCNC(=O)[C@@H]1CN(C(=O)[C@@H](N)Cc2ccccc2)C[C@H]1C(=O)NCCc1ccc2ccccc2c1`: the inhibition entry is “inactive”.
As for `CC(C)C[C@H](N)C(=O)Nc1ccc(C(=O)N[C@@H](CCc2ccccc2)C(=O)O)cc1OCc1ccc(Cl)cc1`, the inhibition result is “Active”.
As to `N[C@@H](CO)C(=O)N1C[C@@H](C(=O)NCCc2c[nH]cn2)[C@H](C(=O)NCCc2c[nH]c3ccccc23)C1`, the inhibition result is “inactive”.
For the compound `CC[C@@H](C)[C@H](NC(=O)c1ccc(NC(=O)[C@@H](N)CCCCN)c(OCc2c[nH]cn2)c1)C(=O)O`, the inhibition result is “inactive”.
With `CC[C@H](C)[C@H](NC(=O)c1ccc(NC(=O)[C@@H](N)Cc2ccc(OC)cc2)c(OCc2c[nH]cn2)c1)C(=O)O`, the inhibition entry was “inactive”.
Same read-out and setting: in the case of `NCCCCNC(=O)[C@@H]1CN(C(=O)[C@@H](N)CCCCN)C[C@H]1C(=O)NCCc1ccc2ccccc2c1` it was “inactive”; in that of `NC(=O)C[C@H](N)C(=O)N1C[C@@H](C(=O)NCCc2c[nH]cn2)[C@H](C(=O)NCCc2c[nH]c3ccccc23)C1`, “inactive”.
Take `N[C@@H](CCc1ccc(O)cc1)C(=O)N1C[C@@H](C(=O)NCCc2c[nH]cn2)[C@H](C(=O)NCCc2c[nH]c3ccccc23)C1`: the inhibition result was “inactive”.
In the case of `CC[C@@H](C)[C@H](NC(=O)c1ccc(NC(=O)[C@@H](N)[C@@H](C)O)c(OCc2c[nH]cn2)c1)C(=O)O`, the inhibition result is “inactive”.
The same measure, in the same setting: next, `CC[C@H](N)C(=O)Nc1ccc(C(=O)N[C@@H](CCc2ccccc2)C(=O)O)cc1OCc1ccc(Cl)cc1`: “Active”; `CC(C)[C@H](N)C(=O)Nc1ccc(C(=O)N[C@@H](CCc2ccccc2)C(=O)O)cc1OCc1ccc(Cl)cc1`: “inactive”.
Turning to `CC[C@H](C)[C@H](N)C(=O)N1C[C@@H](C(=O)NCCc2c[nH]cn2)[C@H](C(=O)NCCc2c[nH]c3ccccc23)C1`, the inhibition entry was “Active”.
Regarding `NCCCCNC(=O)[C@@H]1CN(C(=O)[C@@H](N)CC(N)=O)C[C@H]1C(=O)NCCc1ccc2ccccc2c1`, the inhibition result is “inactive”.
With `CC[C@H](C)[C@H](NC(=O)c1ccc(NC(=O)[C@@H](N)CCc2ccccc2)c(OCc2c[nH]cn2)c1)C(=O)O`, the inhibition entry was “Active”.
For the compound `N[C@@H](Cc1ccccc1)C(=O)Nc1ccc(C(=O)N[C@@H](CCc2ccccc2)C(=O)O)cc1OCc1ccc(Cl)cc1`, the inhibition entry is “Active”.
Still for that read-out and setting: next, `N[C@@H](Cc1c[nH]c2ccccc12)C(=O)Nc1ccc(C(=O)N[C@@H](CCc2ccccc2)C(=O)O)cc1OCc1ccc(Cl)cc1`: “Active”.
